We go through four compounds from ChEMBL document CHEMBL2331406, “In vitro activity of scorpiand-like azamacrocycle derivatives in promastigotes and intracellular amastigotes of Leishmania infantum and Leishmania braziliensis” (Eur J Med Chem, 2013).

SMILES strings stand for the structures. Activity calls are given as the source filed them. The calls are words filed in the database; no cut-off is given here.

In general, IC50 refers to the concentration that gives 50% inhibition. Low readings indicate greater potency, high ones weaker potency.

Series [1] is described as follows: Ratio of compound selectivity index to glucantime selectivity index for promastigote form of Leishmania braziliensis MHOM/BR/1975/M2904 over mouse J774.2 cells.
For series [2], the system named is Leishmania infantum. In words: Antileishmanial activity against axenic amastigote form of Leishmania infantum MCAN/ES/2001/UCM-10 after 72 hrs by haemocytometric analysis. The format is functional, organism-based. As to conditions: Leishmania infantum, MCAN/ES/2001/UCM-10, 72 h. In short, it runs like this: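 Axenic amastigotes made by culturing promastigotes 3 days at 37 °C in M199 with 10% heat-inactivated FCS plus organic acids, amino acids, sucrose, bicarbonate, MES, haemin and gentamicin, pH 5.4. Compound effect counted in a Neubauer haemocytometer chamber. IC50 by linear regression of Kc values at 1, 10, 25, 50 and 100.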

Series [3] addresses Superoxide dismutase [Mn] (Escherichia coli) (UniProt P00448). Kind of series: Inhibition of Escherichia coli Mn-SOD by NBT reduction assay.
The nature of series [4]: Selectivity index, ratio of IC50 for mouse J774.2 cells to IC50 for amastigote form of Leishmania braziliensis MHOM/BR/1975/M2904 infected in J774.2 cells. The format is toxicity, cell-based. As to conditions: J774.2 cells, read-out: Ratio IC50. In short, it runs like this: (§1)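 J774.2 macrophages in MEM + 2 mM glutamine + 20% inactivated FCS were infected with stationary-phase promastigotes (10:1) for 24 h at 37 °C, 5% CO2. After washing, compounds were added at […] for 72 h. Amastigote reduction was scored in methanol-fixed, Giemsa-stained preparations; IC50 by regression; triplicates. SI = J774.2 IC50 (72 h flow cytometry)/amastigote IC50; ratio is versus Glucantime SI.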

Series [5] concerns Leishmania braziliensis. Kind of series: Antileishmanial activity against promastigote form of […] Leishmania braziliensis MHOM/BR/1975/M2904 infected in J774.2 cells assessed as inhibition of infection in host cells at IC25 concentration incubated for 12 hrs […] by microscopic analysis. The format is functional, MHOM/BR/75/M2904.
A short description of series [6]: Ratio of compound selectivity index to glucantime selectivity index for amastigote form of Leishmania infantum MCAN/ES/2001/UCM-10 infected in J774.2 cells over mouse J774.2 cells. Put shortly: as §1
In series [7] the test system is Leishmania braziliensis. In words: Antileishmanial activity against promastigote form of Leishmania braziliensis MHOM/BR/1975/M2904 assessed as cytoplasmic alterations at IC25 concentration after 96 hrs by MET microscopic analysis. In kind it is functional. As to conditions: MHOM/BR/75/M2904. Put shortly: (§2)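 Promastigotes at 5 × 10^5 cells/mL in MTL medium with compound at IC25 for 96 h. Ultrastructure examined by transmission electron microscopy against untreated control parasites.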

The nature of series [8]: Inhibition of promastigote form Leishmania infantum MCAN/ES/2001/UCM-10 Fe-SOD by NBT reduction assay. In short, it runs like this: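 Promastigotes sonicated in STE buffer (pH 7.8). The 35–85% ammonium sulphate fraction was desalted into 20 mM potassium phosphate/1 mM EDTA, pH 7.8, and protein was measured by Bradford. Fe-SOD activity was read spectrophotometrically as inhibition of NBT reduction by superoxide (Beyer–Fridovich); one unit gives 50% inhibition of the rate. Compounds tested at […]; IC50 by linear regression; three determinations, Newman–Keuls test.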

Series [9] is described as follows: Ratio of compound selectivity index to glucantime selectivity index for axenic amastigote form of Leishmania infantum MCAN/ES/2001/UCM-10 over mouse J774.2 cells. In short, it runs like this: (§3)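 Axenic amastigotes obtained by 3-day promastigote transformation in supplemented M199 + 10% heat-inactivated FCS, pH 5.4, 37 °C. […] Host toxicity: J774.2, 72 h, PI/FDA flow cytometry. SI = macrophage IC50/axenic amastigote IC50; ratio is compound SI over Glucantime SI.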

Series [10] in a line: Selectivity index, ratio of IC50 for mouse J774.2 cells to IC50 for promastigote form of Leishmania infantum MCAN/ES/2001/UCM-10. In kind it is toxicity. As to conditions: J774.2 cells, read-out: Ratio IC50. Put shortly: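 J774.2 toxicity: 72 h at the same concentrations, viability by flow cytometry with propidium iodide/fluorescein diacetate; IC50 by linear regression. SI = macrophage IC50/parasite IC50; ratio is compound SI over Glucantime SI.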

Series [11] has as its system Leishmania braziliensis. Kind of series: Antileishmanial activity against promastigote form of Leishmania braziliensis MHOM/BR/1975/M2904 assessed as electro-dense vesicles at IC25 concentration after 96 hrs by MET microscopic analysis. In kind it is functional. As to conditions: MHOM/BR/75/M2904. In short, it runs like this: as §2
Series [12] deals with Leishmania braziliensis. In words: Antileishmanial activity against promastigote form of […] MHOM/BR/1975/M2904 infected in J774.2 cells assessed as inhibition of number of amastigotes per host cell at IC25 concentration incubated for 12 hrs followed by compound washout measured after 48 hrs by microscopic analysis. In kind it is functional, MHOM/BR/75/M2904. In short, it runs like this: (§4)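 J774.2 cells seeded at 1 × 10^4 cells/well on coverslips and cultured 2 days. Infected with promastigotes at 10:1 with drug at IC25 added immediately, for 12 h at 37 °C in 5% CO2. Parasites and drug washed out, then grown 10 days with washing and fresh medium every 48 h. On methanol-fixed, Giemsa-stained slides, % infected cells and amastigotes per infected cell scored from more than 200 host cells. Three determinations.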

Series [13] can be described thus: Selectivity index, ratio of IC50 for mouse J774.2 cells to IC50 for axenic amastigote form of Leishmania braziliensis MHOM/BR/1975/M2904. In kind it is toxicity. As to conditions: J774.2 cells, read-out: Ratio IC50. Put shortly:
as §3

Series [14] has as its system Leishmania braziliensis. Kind of series: Antileishmanial activity against promastigote form of Leishmania braziliensis MHOM/BR/1975/M2904 assessed as mortality at IC25 concentration after 96 hrs by MET microscopic analysis. As to conditions: MHOM/BR/75/M2904. In kind it is functional. In short, it runs like this:
as §2

Series [15] relates to Leishmania infantum. Kind of series: Antileishmanial activity against promastigote form of Leishmania infantum MCAN/ES/2001/UCM-10 assessed as increase in glycosomes at IC25 concentration after 96 hrs by […] electron microscopic analysis relative to control. In kind it is functional, organism-based. In short, it runs like this: as §2
The test system of series [16] is Leishmania infantum. Kind of series: Antileishmanial activity against promastigote form of Leishmania infantum MCAN/ES/2001/UCM-10 assessed as change in acetate metabolite production at IC25 concentration after 96 hrs by H1-NMR analysis. The format is functional. In short, it runs like this:
(§5)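 Promastigote cultures, initial 5 × 10^5 cells/mL, given the IC25 of compound; controls left untreated. Incubated 96 h at 28 °C, then centrifuged at 400g for 10 min. Excreted metabolites in the medium identified by 1H NMR spectra and compared with untreated control.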

Series [17] concerns Leishmania infantum. Kind of series: Antileishmanial activity against promastigote form of Leishmania infantum MCAN/ES/2001/UCM-10 assessed as change in alanine metabolite production at IC25 concentration after 96 hrs by H1-NMR analysis. In kind it is functional. In short, it runs like this:
as §5

The subject of series [18] is Leishmania infantum. In words: Antileishmanial activity against promastigote form of Leishmania infantum MCAN/ES/2001/UCM-10 assessed as ethanol metabolite production at IC25 concentration after 96 hrs by H1-NMR analysis. In kind it is functional. In short, it runs like this:
as §5

For series [19], the system named is Leishmania infantum. In words: Antileishmanial activity against promastigote form of Leishmania infantum MCAN/ES/2001/UCM-10 assessed as change in lactate metabolite production at IC25 concentration after 96 hrs by H1-NMR analysis. In kind it is functional. In short, it runs like this:
as §5

Series [20] has as its system Leishmania infantum. Kind of series: Antileishmanial activity against promastigote form of Leishmania infantum MCAN/ES/2001/UCM-10 infected in J774.2 cells assessed as inhibition of number of amastigotes per host cell at IC25 concentration incubated for 12 hrs followed by compound washout measured after 48 hrs by microscopic analysis. The format is functional. Put shortly:
as §4

The subject of series [21] is Leishmania infantum. In words: Antileishmanial activity against promastigote form of Leishmania infantum MCAN/ES/2001/UCM-10 assessed as change in succinate metabolite production at IC25 concentration after 96 hrs by H1-NMR analysis. The format is functional. Put shortly:
as §5

Superoxide dismutase [Mn] (Escherichia coli), sequence (P00448 whole entry, looked up): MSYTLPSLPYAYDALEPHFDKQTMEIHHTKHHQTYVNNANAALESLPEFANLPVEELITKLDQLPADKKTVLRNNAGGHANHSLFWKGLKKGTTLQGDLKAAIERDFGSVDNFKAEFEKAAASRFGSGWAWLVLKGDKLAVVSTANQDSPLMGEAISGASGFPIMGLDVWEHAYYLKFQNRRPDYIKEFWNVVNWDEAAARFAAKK

Consider `Br.NCCN1CCNCc2cccc(n2)CNCC1`, for which the Ratio in series [1] is on record as 30; in series [6] it was 18; in series [9], 16. Further, the concentration for half-maximal inhibition (IC50) in [2] stood at 29.2 µM; in series [3], 381 µM; in series [8], 6.5 µM. For the same compound, the selectivity ratio was found to be 23.2 in series [4], 12.2 in [10] and 14.5 in series [13]. Further, the “inhibition (INH)” value in series [5] came to 64%; in series [12] it was 55%. In addition, the outcome in series [7], in series [11] and in series [14] was Active.
On to `Cl.c1cncc(CNCCN2CCNCc3cccc(n3)CNCC2)c1`, for which the figures for the Ratio in [1], in series [6] and in series [9] were 34, 149 and 59, respectively. In addition, the IC50 in [2] amounted to 15.9 µM; in series [3], 641 µM; in series [8], 5.7 µM. Moreover, the selectivity ratio was 45.4 in series [4], 24.9 in series [10] and 19.6 in series [13]. For the same compound, the outcome in series [15], in [7], in series [11] and in series [14] was Active. The “inhibition (INH)” value in [5] is reported as 86%; in series [12] it was 80%; in [20] it was 77%. The Activity in series [16] is on record as 1%; in [17] it was -12%; in series [18] it was 28%; in [19] it was -38%; in series [21], -36%.
As for `Cl.c1ccc(CNCCN2CCNCc3cccc(n3)CNCC2)nc1`, the Ratio in [1] is 37; in [6], 26; in [9], 20. In addition, the 50% inhibitory concentration (IC50) in series [2] worked out at 25.4 µM; in series [3], 179 µM; in series [8], 16.1 µM. In addition, the selectivity ratio was found to be 24.4 in series [4], 16.4 in series [10] and 15.9 in [13]. In addition, the outcome in series [15], in series [7], in series [11] and in [14] was Active. For the same compound, the results for the “inhibition (INH)” value in series [5], in series [12] and in series [20] were 83%, 67% and 67%, respectively. For the same compound, the Activity in [16] is -19%; in [17] it was 12%; in series [18] it was 10%; in [19], 13%; in [21] it was -59%.
Turning to `Cl.c1cc2nc(c1)CNCCN(CCNCc1cccc3ccccc13)CCNC2`, the Ratio was 49 in series [1], 42 in [6] and 26 in [9]. In addition, the concentration for half-maximal inhibition (IC50) in series [2] is 28.1 µM; in [3], 408 µM; in series [8] it was 17.6 µM. The results for the selectivity ratio in series [4], in [10] and in series [13] were 22, 18.8 and 14.7, respectively. Besides, the outcome in series [15], in series [7], in series [11] and in series [14] was Active. For the same compound, the “inhibition (INH)” value came out at 71% in series [5], 59% in series [12] and 71% in [20]. Moreover, the Activity in [16] is on record as -6%; in series [17], -18%; in series [18], 110%; in series [19] it was -44%; in series [21], -3%.
